# Publication PMC8444931 (Clinical and Translational Science, 2021)
# Key:
# [1] = molecular target: JAK1 (Homo sapiens, UniProt P23458); assay: biochemical
# [2] = molecular target: JAK2 (Homo sapiens, UniProt O60674); assay: biochemical
# [3] = molecular target: T1, Tyk2 (Homo sapiens, UniProt P29597); assay: biochemical
# T1 sequence (P29597 897-1176 limits assumed): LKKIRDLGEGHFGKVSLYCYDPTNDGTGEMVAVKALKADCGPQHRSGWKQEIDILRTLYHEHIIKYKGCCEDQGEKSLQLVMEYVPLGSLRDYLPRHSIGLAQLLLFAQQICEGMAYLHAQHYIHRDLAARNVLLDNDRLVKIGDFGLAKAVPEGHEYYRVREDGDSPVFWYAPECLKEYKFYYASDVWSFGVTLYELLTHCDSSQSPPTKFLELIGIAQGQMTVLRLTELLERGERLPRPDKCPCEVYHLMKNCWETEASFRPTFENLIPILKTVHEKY
# [4] = test system: cytokine‐induced STAT6 phosphorylation; assay: cytokine‐induced STAT6 phosphorylation in bronchial epithelial cell lines; format: cell-based; details: data on file, Theravance Biopharma
# [5] = test system: JAK; assay: cell‐based assays of JAK inhibition; details: Homo sapiens, Epithelial cell, read-out: most potent half‐maximal JAK inhibition (IC50) in a cell‐based assay
# [6] = human plasma protein binding; format: in vitro ADME
# [7] = phase I part A; format: in vivo, human; details: for TEAE Cough / TEAE Dizziness / TEAE Headache / TEAE related to nezulcitinib / Total participants with TEAEs: part A
# How it was run: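 Healthy adults aged 18–50 (BMI 18–32 kg/m^2, FEV1 ≥80% predicted) in a double-blind, randomized, placebo-controlled single ascending dose study. Three cohorts of 8 (6 active, 2 placebo) got one nebulized dose of 1, 3 or 10 mg or placebo; a sentinel pair was dosed ≥24 h first. TEAEs were coded by MedDRA, with follow-up 1 week (±2 days) post-dose.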
# [8] = phase I part B; format: in vivo, human
# How it was run: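 Double-blind, randomized, placebo-controlled multiple ascending dose study in healthy adults aged 18–50 (FEV1 ≥80% predicted). Three cohorts of 10 (8 active, 2 placebo) got nebulized 1, 3 or 10 mg or placebo once daily for 7 days, staying in residence through day 9. Monitoring covered exams, vital signs, 12-lead ECGs, spirometry, clinical labs and MedDRA-coded TEAEs; follow-up came 1 week (±2 days) after the last dose.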
# [9] = phase I part A plasma pharmacokinetics; format: in vivo, human; details: for Tmax / AUC(0-t) / Cmax / Vd/F: human, plasma, inhaled or intranasal
# How it was run: (§1)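 Healthy adults got a single nebulized dose (1, 3 or 10 mg). Blood and urine were sampled predose and over 72 h postdose. Plasma and urine PK parameters were estimated per participant and summarized as geometric mean (CV%). Urinary excretion was expressed as cumulative percentage of administered dose.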
# [10] = phase I part A urine pharmacokinetics; format: in vivo, human; details: geometric mean (CV%)
# How it was run: as §1
# [11] = phase I part B plasma pharmacokinetics; format: in vivo, human; details: for DN AUCtau / DN Cmax,ss: dose normalized; for DN AUCtau / DN Cmax,ss / Ctrough,ss: geometric mean (geometric CV%); for AUC / Cmax / Tmax: human, inhaled; for AUC / Cmax / Tmax / Ctrough,ss: plasma
# How it was run: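 Healthy adults got nebulized 1, 3 or 10 mg once daily for 7 days. Serial blood was drawn through 24 h after the day-1 dose and from predose through 48 h after the day-7 dose; troughs were drawn predose on days 3–6. Day-7 parameters, including dose-normalized values, were given as geometric mean (geometric CV%). Accumulation ratios were AUCtau/day-1 AUC0-24 and Cmax,ss/day-1 Cmax.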
# [12] = format: physicochemical; details: PARI eFlow nebulizer, dose range 0.1–10 mg
# [13] = metabolism in dog lung S9 fractions; format: in vitro ADME; details: dog lung S9 fortified with 3'‐phosphate‐5'‐phosphosulfate; data on file
# [14] = metabolism in rat lung S9; format: in vitro ADME; details: data on file
# [15] = metabolism in human lung S9; format: in vitro ADME; details: data on file
# [16] = metabolite identification in rat hepatocytes; format: in vitro ADME
# [17] = metabolite identification in dog hepatocytes; format: in vitro ADME
# [18] = metabolite identification in human hepatocytes; format: in vitro ADME
# [19] = elimination in the rat; format: in vivo; details: preclinical data
# [20] = test system: COVID‐19; details: in combination with remdesivir, patients with COVID‐19; cited from earlier work
# [21] = test system: COVID‐19; details: phase III RUXCOVID study; cited from earlier work
# [22] = all nezulcitinib doses, Total (n = 18)
# [23] = single inhaled dose 1 mg (n = 6)
# [24] = single inhaled dose 3 mg (n = 6)
# [25] = single inhaled dose 10 mg (n = 6)
# [26] = one participant, 10 mg, part B, by day 9, deemed not related to study drug
# [27] = part B, 1 mg once daily for 7 days (n = 8)
# [28] = part B, 3 mg once daily for 7 days (n = 8)
# [29] = part B, 10 mg once daily for 7 days (n = 8)
# [30] = part B, all nezulcitinib doses, Total (n = 24)
# Chain of JAK2 (O60674 849-1124 limits assumed): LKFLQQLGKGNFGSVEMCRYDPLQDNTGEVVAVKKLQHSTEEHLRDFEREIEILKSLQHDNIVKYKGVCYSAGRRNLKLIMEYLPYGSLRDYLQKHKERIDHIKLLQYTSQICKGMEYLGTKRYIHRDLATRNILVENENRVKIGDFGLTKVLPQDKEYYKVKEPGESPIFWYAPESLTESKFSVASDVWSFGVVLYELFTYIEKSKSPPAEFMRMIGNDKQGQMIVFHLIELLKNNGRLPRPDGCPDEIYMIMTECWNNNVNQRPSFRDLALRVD
# Chain of JAK1 (P23458 875-1153 limits assumed): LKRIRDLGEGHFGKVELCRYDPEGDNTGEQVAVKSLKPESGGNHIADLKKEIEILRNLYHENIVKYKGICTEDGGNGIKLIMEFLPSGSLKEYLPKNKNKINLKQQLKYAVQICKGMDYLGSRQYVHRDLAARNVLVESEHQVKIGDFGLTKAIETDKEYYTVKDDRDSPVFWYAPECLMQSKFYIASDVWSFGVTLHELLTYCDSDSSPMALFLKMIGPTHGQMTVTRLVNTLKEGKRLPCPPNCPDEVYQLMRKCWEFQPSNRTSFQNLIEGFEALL
smiles,measurement,setting,value
CCc1cc(O)ccc1-c1ccc2c(-c3nc4c([nH]3)CN(C(C)C)[C@H](C(=O)N3CC(N(C)C)C3)C4)n[nH]c2c1 [Nezulcitinib],Ki,[1],0.0501 nM
same,Ki,[2],0.0251 nM
same,Ki,[3],0.631 nM
same,inhibition of cytokine‐induced STAT6 phosphorylation,[4],inhibits
same,IC50,[5],12.6 nM
same,fraction unbound,[6],0.019
same,TEAE Cough,[7]; [22],2 (11) n (%)
same,TEAE Dizziness,[7]; [22],2 (11) n (%)
same,TEAE Headache,[7]; [22],1 (6) n (%)
same,TEAE related to nezulcitinib,[7]; [22],0 n (%)
same,Total participants with TEAEs,[7]; [22],6 (33) n (%)
same,TEAE Cough,[7]; [23],1 (17) n (%)
same,TEAE Dizziness,[7]; [23],1 (17) n (%)
same,TEAE Headache,[7]; [23],1 (17) n (%)
same,TEAE related to nezulcitinib,[7]; [23],0 n (%)
same,Total participants with TEAEs,[7]; [23],4 (67) n (%)
same,TEAE Cough,[7]; [24],0 n (%)
same,TEAE Dizziness,[7]; [24],0 n (%)
same,TEAE Headache,[7]; [24],0 n (%)
same,TEAE related to nezulcitinib,[7]; [24],0 n (%)
same,Total participants with TEAEs,[7]; [24],0 n (%)
same,TEAE Cough,[7]; [25],1 (17) n (%)
same,TEAE Dizziness,[7]; [25],1 (17) n (%)
same,TEAE Headache,[7]; [25],0 n (%)
same,TEAE related to nezulcitinib,[7]; [25],0 n (%)
same,Total participants with TEAEs,[7]; [25],2 (33) n (%)
same,tolerability,"[7]; single inhaled dose, healthy participants",generally well‐tolerated
same,alanine aminotransferase (ALT) elevation,[8]; [26],3.8 × ULN
same,aspartate aminotransferase (AST) elevation,[8]; [26],approximately 2.8 × ULN
same,Moderate or severe TEAEs,[8]; [27],0 n (%)
same,TEAE Cough,[8]; [27],0 n (%)
same,TEAE Dizziness,[8]; [27],1 (13) n (%)
same,TEAE Headache,[8]; [27],1 (13) n (%)
same,TEAE Lethargy,[8]; [27],1 (13) n (%)
same,TEAE Medical device site reaction,[8]; [27],0 n (%)
same,TEAE related to nezulcitinib,[8]; [27],0 n (%)
same,Total participants with TEAEs,[8]; [27],4 (50) n (%)
same,Moderate or severe TEAEs,[8]; [28],0 n (%)
same,TEAE Cough,[8]; [28],2 (25) n (%)
same,TEAE Dizziness,[8]; [28],1 (13) n (%)
same,TEAE Headache,[8]; [28],3 (38) n (%)
same,TEAE Lethargy,[8]; [28],0 n (%)
same,TEAE Medical device site reaction,[8]; [28],0 n (%)
same,TEAE related to nezulcitinib,[8]; [28],0 n (%)
same,Total participants with TEAEs,[8]; [28],3 (38) n (%)
same,Moderate or severe TEAEs,[8]; [29],2 (25) n (%)
same,TEAE Cough,[8]; [29],3 (38) n (%)
same,TEAE Dizziness,[8]; [29],1 (13) n (%)
same,TEAE Headache,[8]; [29],0 n (%)
same,TEAE Lethargy,[8]; [29],0 n (%)
same,TEAE Medical device site reaction,[8]; [29],1 (13) n (%)
same,TEAE related to nezulcitinib,[8]; [29],1 (13) n (%)
same,Total participants with TEAEs,[8]; [29],6 (75) n (%)
same,TEAE Cough,[8]; [30],5 (21) n (%)
same,TEAE Dizziness,[8]; [30],3 (13) n (%)
same,TEAE Headache,[8]; [30],4 (17) n (%)
same,TEAE Lethargy,[8]; [30],1 (4) n (%)
same,TEAE Medical device site reaction,[8]; [30],1 (4) n (%)
same,TEAE related to nezulcitinib,[8]; [30],1 (4) n (%)
same,Total participants with TEAEs,[8]; [30],13 (54) n (%)
same,changes from baseline in vital sign and ECG assessments,[8]; parts A and B,No clinically significant changes
same,severe or serious AEs,[8]; parts A and B,No severe or serious AEs
same,tolerability,"[8]; single daily doses up to 10 mg for 7 days, healthy participants",generally well‐tolerated
same,Tmax,[9],~1 h
same,AUC(0-t),[9]; 1 mg,18.7 ng·h/mL
same,Cmax,[9]; 1 mg,5.5 ng/mL
same,Vd/F,[9]; 1 mg,1390 L
same,AUC(0-t),[9]; 3 mg,45.2 ng·h/mL
same,Cmax,[9]; 3 mg,13.8 ng/mL
same,Tmax,[9]; 3 mg,1 h
same,Vd/F,[9]; 3 mg,2300 L
same,AUC(0-t),[9]; 10 mg,157 ng·h/mL
same,Cmax,[9]; 10 mg,47.3 ng/mL
same,Tmax,[9]; 10 mg,1 h
same,Vd/F,[9]; 10 mg,2200 L
same,dose proportionality of plasma exposures (Cmax and AUC0‐t),"[9]; part A, single dose 1, 3, 10 mg",increased proportionally
same,Cum%Dose (cumulative percentage of administered dose excreted),[10]; single inhaled dose 1 mg,0.97 (38.3) %
same,Cum%Dose (cumulative percentage of administered dose excreted),[10]; single inhaled dose 3 mg,0.72 (17.5) %
same,Cum%Dose (cumulative percentage of administered dose excreted),[10]; single inhaled dose 10 mg,0.84 (41.6) %
same,DN AUCtau,"[11]; part B day 7, 1 mg once daily",21.0 (25.7) ng•h/ml/mg
same,"DN Cmax,ss","[11]; part B day 7, 1 mg once daily",5.6 (24.1) ng/ml/mg
same,DN AUCtau,"[11]; part B day 7, 3 mg once daily",17.2 (32.5) ng•h/ml/mg
same,"DN Cmax,ss","[11]; part B day 7, 3 mg once daily",5.9 (42.6) ng/ml/mg
same,DN AUCtau,"[11]; part B day 7, 10 mg once daily",17.8 (65.0) ng•h/ml/mg
same,"DN Cmax,ss","[11]; part B day 7, 10 mg once daily",5.0 (46.4) ng/ml/mg
same,AUC,[11]; 1 mg,21 ng·h/mL
same,Cmax,[11]; 1 mg,5.6 ng/mL
same,Tmax,[11]; 1 mg,1 h
same,AUC,[11]; 3 mg,51.6 ng·h/mL
same,Cmax,[11]; 3 mg,17.6 ng/mL
same,Tmax,[11]; 3 mg,1 h
same,AUC,[11]; 10 mg,178 ng·h/mL
same,Cmax,[11]; 10 mg,49.6 ng/mL
same,Tmax,[11]; 10 mg,1 h
same,dose proportionality of plasma exposures (Cmax and AUC0–t),"[11]; part B, 7 days of once‐daily dosing 1, 3, 10 mg",increased proportionally
same,time to steady‐state plasma concentrations,"[11]; part B, once‐daily dosing, from daily plasma trough concentrations",≤ 4 days
same,"Ctrough,ss","[11]; part B day 7, 1 mg once daily",0.2 (29.5) ng/ml
same,"Ctrough,ss","[11]; part B day 7, 3 mg once daily",0.3 (39.0) ng/ml
same,"Ctrough,ss","[11]; part B day 7, 10 mg once daily",1.1 (83.6) ng/ml
same,"emitted fine particle dose, of the nominal dose",[12],40%
same,metabolic stability in lung S9,[13],extensive conversion to the sulfation product
same,metabolic stability in lung S9,[14],relatively stable
same,metabolic stability in lung S9,[15],relatively stable
same,primary metabolite,[16],sulfation product
same,primary metabolite,[17],sulfation product
same,primary metabolite,[18],"an oxidation, methylation, and glucuronidation product"
same,amount eliminated in the urine and bile as unchanged compound,[19],minor amount
CCS(=O)(=O)N1CC(CC#N)(n2cc(-c3ncnc4[nH]ccc34)cn2)C1 [baricitinib],recovery time,[20],significantly shortened recovery time
N#CC[C@H](C1CCCC1)n1cc(-c2ncnc3[nH]ccc23)cn1 [ruxolitinib],primary end point,[21],did not meet its primary end point
